ChEMBL document CHEMBL1147663, “Structure-activity relationships of bifunctional peptides based on overlapping pharmacophores at opioid and cholecystokinin receptors” (J Med Chem, 2006)
pEC50, pIC50, pKi: −log10 of the molar value.

What was measured:
[1] = target: T1, Delta-type opioid receptor (Homo sapiens, UniProt P41143); experiment: Displacement of [3H]DPDPE from human delta opioid receptor expressed in HN9.10 cells; format: cell-based
Summary of the method: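 HN9.10 cell membranes (50 μg) expressing hDOR, 10 test concentrations with 1.0 nM [3H]DPDPE in 50 mM Tris pH 7.4 with peptidase inhibitors and BSA, 3 h at 25 °C, duplicates; filtration, scintillation counting. Nonspecific with 10 μM naloxone. Ki by Cheng–Prusoff.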

[2] = target: T2, Mu-type opioid receptor (Rattus norvegicus, UniProt P33535); experiment: Displacement of [3H]DAMGO from rat mu opioid receptor expressed in HN9.10 cells; format: cell-based
Summary of the method: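 HN9.10 cell membranes (50 μg) expressing rMOR, 10 test concentrations with 1.0 nM [3H]DAMGO in 50 mM Tris pH 7.4 with peptidase inhibitors and BSA, 3 h at 25 °C, duplicates; filtration, scintillation counting. Nonspecific with 10 μM naloxone. Ki by Cheng–Prusoff.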

[3] = target: T1, Delta-type opioid receptor; experiment: Activity against [35S]GTP-gamma-S binding to human delta opioid receptor expressed in HN9.10 cells; format: functional, cell-based
Summary of the method: (§1)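 Membranes (10 μg) from HN9.10 cells stably expressing hDOR or rMOR; various drug concentrations in duplicate or triplicate, 90 min at 30 °C in HEPES pH 7.4 with GDP, MgCl2, NaCl, 0.1 nM [35S]GTPγS; filtration, scintillation counting.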

[4] = target: Mu-type opioid receptor (Rattus norvegicus) (UniProt P33535); experiment: (§2) Activity against [35S]GTP-gamma-S binding to rat mu opioid receptor expressed in HN9.10 cells; format: functional, cell-based; summary of the method: as §1
[5] = target: T2, Mu-type opioid receptor; experiment: as §2; format: functional, cell-based; summary of the method: as §1
[6] = target: Delta-type opioid receptor (Mus musculus, UniProt P32300); experiment: Agonist activity at delta opioid receptor assessed as inhibition of electrically stimulated ICR mouse vas deferens contraction; format: functional, tissue-based
Summary of the method: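 Vas deferens from male ICR mice, in 20 mL baths at 0.5 g tension, Mg-free oxygenated Krebs, 37 °C; electrical stimulation 0.1 Hz, 2.0 ms pulses, supramaximal voltage. Cumulative addition to maximal inhibition; integrity checked with 10 nM DPDPE. IC50 by Hill-equation nonlinear least-squares fit, at least four tissues.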

[7] = target: Mu-type opioid receptor (Cavia porcellus, UniProt P97266); experiment: Agonist activity at mu opioid receptor assessed as inhibition of electrically stimulated Hartley guinea pig ileum contraction; format: functional, tissue-based
Summary of the method: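 Longitudinal muscle–myenteric plexus strips from male Hartley guinea pig ileum, 1 g tension, oxygenated Krebs at 37 °C; 0.1 Hz, 0.4 ms supramaximal stimulation. […] Integrity checked with 10 nM PL-017. Hill-equation fit, at least four tissues.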

[8] = target: T3, Cholecystokinin receptor type A (Homo sapiens, UniProt P32238); experiment: Displacement of [125I]CCK-8(SO3) from human CCK1 receptor expressed in HEK293 cells; format: cell-based
T3 sequence (P32238 whole entry): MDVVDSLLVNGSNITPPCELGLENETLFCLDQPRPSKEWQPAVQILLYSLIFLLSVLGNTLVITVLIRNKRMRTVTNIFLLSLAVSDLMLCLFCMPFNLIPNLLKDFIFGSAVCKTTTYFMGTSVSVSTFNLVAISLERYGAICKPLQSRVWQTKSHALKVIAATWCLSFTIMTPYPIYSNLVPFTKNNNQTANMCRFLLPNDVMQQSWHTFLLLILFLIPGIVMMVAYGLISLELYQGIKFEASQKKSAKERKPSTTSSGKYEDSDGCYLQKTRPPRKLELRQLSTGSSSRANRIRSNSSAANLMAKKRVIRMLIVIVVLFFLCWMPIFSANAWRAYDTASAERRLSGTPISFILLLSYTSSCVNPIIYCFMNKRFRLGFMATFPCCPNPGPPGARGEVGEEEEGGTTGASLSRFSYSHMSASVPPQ

[9] = target: T4, Gastrin/cholecystokinin type B receptor (Homo sapiens, UniProt P32239); experiment: Displacement of [125I]CCK-8(SO3) from human CCK2 receptor expressed in HEK293 cells; format: cell-based
T4 sequence (P32239 whole entry): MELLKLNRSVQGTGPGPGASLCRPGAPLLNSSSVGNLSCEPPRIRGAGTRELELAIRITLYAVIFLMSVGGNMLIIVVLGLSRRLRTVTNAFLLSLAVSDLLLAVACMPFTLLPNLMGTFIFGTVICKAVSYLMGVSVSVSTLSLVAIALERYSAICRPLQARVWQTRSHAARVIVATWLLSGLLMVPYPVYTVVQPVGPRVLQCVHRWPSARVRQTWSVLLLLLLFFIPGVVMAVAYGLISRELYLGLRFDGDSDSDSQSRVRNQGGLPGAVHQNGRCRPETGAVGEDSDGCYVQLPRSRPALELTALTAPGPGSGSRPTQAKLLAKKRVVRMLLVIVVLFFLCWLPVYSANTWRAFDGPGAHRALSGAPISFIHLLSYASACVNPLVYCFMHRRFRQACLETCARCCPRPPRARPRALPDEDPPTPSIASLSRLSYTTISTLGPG

[10] = target: T4, Gastrin/cholecystokinin type B receptor; experiment: Antagonist activity at CCK2 receptor expressed in HEK293 cells assessed as accumulation of [3H]inositol phosphates by PI assay; format: functional, cell-based

T1 sequence (P41143 whole entry): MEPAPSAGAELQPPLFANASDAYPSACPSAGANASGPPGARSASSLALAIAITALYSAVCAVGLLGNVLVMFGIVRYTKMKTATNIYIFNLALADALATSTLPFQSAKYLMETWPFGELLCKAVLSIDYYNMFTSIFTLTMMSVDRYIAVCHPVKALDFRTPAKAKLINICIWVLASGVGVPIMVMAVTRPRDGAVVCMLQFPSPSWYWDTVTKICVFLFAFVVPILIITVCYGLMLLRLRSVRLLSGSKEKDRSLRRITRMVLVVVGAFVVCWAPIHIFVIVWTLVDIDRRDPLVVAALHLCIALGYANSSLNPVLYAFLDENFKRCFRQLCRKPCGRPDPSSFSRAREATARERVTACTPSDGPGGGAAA
Chain of Mu-type opioid receptor (Rattus norvegicus) (P33535 whole entry): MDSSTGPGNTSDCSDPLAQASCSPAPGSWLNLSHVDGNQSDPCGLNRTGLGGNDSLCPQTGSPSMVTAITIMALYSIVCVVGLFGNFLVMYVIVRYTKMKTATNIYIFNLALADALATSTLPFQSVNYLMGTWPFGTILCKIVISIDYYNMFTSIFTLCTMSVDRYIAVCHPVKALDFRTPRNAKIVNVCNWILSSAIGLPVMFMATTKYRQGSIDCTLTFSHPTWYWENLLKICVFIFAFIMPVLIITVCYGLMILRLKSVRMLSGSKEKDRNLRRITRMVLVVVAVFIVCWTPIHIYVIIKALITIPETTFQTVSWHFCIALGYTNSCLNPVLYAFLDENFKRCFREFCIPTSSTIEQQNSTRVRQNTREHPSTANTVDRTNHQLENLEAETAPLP
T2 sequence (P33535 whole entry): as above
Chain of Mu-type opioid receptor (Cavia porcellus, UniProt P97266) (P97266 whole entry): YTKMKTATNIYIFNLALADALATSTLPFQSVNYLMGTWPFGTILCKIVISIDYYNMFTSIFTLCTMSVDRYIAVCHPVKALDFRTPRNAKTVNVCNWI
Chain of Delta-type opioid receptor (Mus musculus, UniProt P32300) (P32300 whole entry): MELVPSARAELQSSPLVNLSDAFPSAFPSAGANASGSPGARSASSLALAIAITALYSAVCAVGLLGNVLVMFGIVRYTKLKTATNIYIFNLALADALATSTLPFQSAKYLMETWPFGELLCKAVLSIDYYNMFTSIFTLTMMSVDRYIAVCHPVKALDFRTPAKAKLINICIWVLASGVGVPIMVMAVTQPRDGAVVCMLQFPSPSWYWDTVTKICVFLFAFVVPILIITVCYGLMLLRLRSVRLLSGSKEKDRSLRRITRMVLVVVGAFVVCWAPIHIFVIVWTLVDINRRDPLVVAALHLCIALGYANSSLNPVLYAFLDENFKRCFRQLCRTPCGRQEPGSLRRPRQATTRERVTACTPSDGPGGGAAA

Row | Structure (SMILES) | pIC50 [1] | pKi [1] | pIC50 [2] | pKi [2] | pEC50 [3] | Emax [3] | Emax [4] | pEC50 [5] | pIC50 [6] | pIC50 [7] | pIC50 [8] | pKi [8] | pIC50 [9] | pKi [9] | pEC50 [10]
1 | CCCC[C@H](NC(=O)[C@H](Cc1c[nH]c2ccccc12)NC(=O)CNC(=O)[C@@H](C)NC(=O)[C@@H](N)Cc1ccc(O)cc1)C(=O)N[C@@H](CC(=O)O)C(=O)N[C@@H](Cc1ccccc1)C(N)=O | 9.28 | 9.66 | 7.74 | 8.11 | 8.23 | 74% | 86% | 7.92 | 7.35 | 6.80 | 5.24 | 5.24 | 6.84 | 6.82 | 8.10
2 | CCCC[C@@H](C(=O)N[C@@H](CC(=O)O)C(=O)N[C@@H](Cc1ccccc1)C(N)=O)N(C)C(=O)[C@H](Cc1c[nH]c2ccccc12)NC(=O)CNC(=O)[C@@H](C)NC(=O)[C@@H](N)Cc1ccc(O)cc1 | 8.28 | 8.66 | 7.05 | 7.41 | 6.92 | 270% | 73% | 7.74 | 7.18 | 6.33 | 5.29 | 5.29 | 8.79 | 8.80 | 8.34
3 | CCCC[C@@H](NC(=O)[C@@H](N)Cc1ccc(O)cc1)C(=O)NCC(=O)N[C@@H](Cc1c[nH]c2ccccc12)C(=O)N(C)[C@@H](CCCC)C(=O)N[C@@H](CC(=O)O)C(=O)N[C@@H](Cc1ccccc1)C(N)=O | 8.33 | 8.70 | 7.23 | 7.60 | 7.82 | 150% | 70% | 6.96 | 8.05 | 7.32 |  |  | 8.42 | 8.42 | 7.72
4 | CCCC[C@@H](C(=O)N[C@@H](CC(=O)O)C(=O)N[C@@H](Cc1ccccc1)C(N)=O)N(C)C(=O)[C@@H](Cc1c[nH]c2ccccc12)NC(=O)CNC(=O)[C@@H](C)NC(=O)[C@@H](N)Cc1ccc(O)cc1 | 8.46 | 8.82 | 7.30 | 7.66 | 7.64 | 56% | 44% | 7.42 | 7.20 | 6.82 | 6.50 | 6.49 | 8.81 | 8.82 | 8.18
5 | CCCC[C@H](NC(=O)[C@@H](Cc1c[nH]c2ccccc12)NC(=O)CNC(=O)[C@@H](Cc1ccccc1)NC(=O)[C@@H](N)Cc1ccc(O)cc1)C(=O)N[C@@H](CC(=O)O)C(=O)N[C@@H](Cc1ccccc1)C(N)=O | 6.40 | 6.77 | 6.15 | 6.52 | 6.89 | 170% | 160% | 7.35 | 6.77 | 5.57 | 5.71 | 5.70 | 5.76 | 5.77 | 
6 | CCCC[C@H](NC(=O)[C@@H](Cc1c[nH]c2ccccc12)NC(=O)CNC(=O)[C@@H](C)NC(=O)[C@@H](N)Cc1ccc(O)cc1)C(=O)N[C@@H](CC(=O)O)C(=O)N[C@@H](Cc1ccccc1)C(N)=O | 5.70 | 6.07 | 5.89 | 6.23 | 6.89 | 91% | 110% | 6.46 | 5.89 | 5.64 | 5.19 | 5.19 | 5.57 | 5.57 | 6.48
7 | CCCC[C@@H](C(=O)N[C@@H](CC(=O)O)C(=O)N[C@@H](Cc1ccccc1)C(N)=O)N(C)C(=O)[C@H](Cc1c[nH]c2ccccc12)NC(=O)CNC(=O)[C@@H](Cc1ccccc1)NC(=O)[C@@H](N)Cc1ccc(O)cc1 | 7.73 | 9.00 | 6.61 | 7.00 | 8.60 | 84% | 300% | 7.66 | 7.19 | 7.00 | 5.44 | 5.44 | 7.82 | 7.82 | 7.80
